Screening data as filed in PubChem BioAssay.
Lmaj promast – inhibitors of Leishmania major promastigote growth | AID 1063 | Leishmania major promastigotes, resazurin fluorescence viability | inhibition, % at 10 µM | actives 9% (n = 200,000); in the data active = inhibition above about 50%;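 note: promastigotes grown with compound for 44 hours at 28 °C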
HCT116 bCat-KO – beta-catenin-lacking colon tumor cell growth suppression. actives 1.5% (n = 140,000). viability, % at 10 µM. HCT116 beta-catenin knockout viability, CellTiter-Glo, 60 h; hits give low values;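 active = viability at or under a set limit, the compound median less 4 SD, cut at about 6% in these data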;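 note: 0% = Hyamine 1622 control at 20 µM and 100% = untreated cell control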
Autophagy HCS – modulators of autophagy | calls only at 10 µM (by protocol) | AID 463193 | MEF GFP-LC3 puncta imaging; test concentration mostly 10 µM | actives 0.98% (n = 190,000);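 active = percentage of spot-positive cells more than 3 SD above its plate mean, without a fluorescence outlier flag or 80% toxicity; inconclusive = no clear call, values can overlap the other calls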;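 note: spot-positive cell cutoff set from DMSO-treated cells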
HCT116 PTEN-null – growth suppressors of cells with PTEN tumor suppressor deletion | viability, % at 10 µM | HCT116 PTEN-null viability, CellTiter-Glo, 60 h; hits give low values | actives 1.2% (n = 140,000);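 active = viability at or below a set limit, 4 SD under the median of all tested compounds, cut at about 3.7% in these data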;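 note: PTEN knockout HCT116 line with beta catenin targeted HCT116 as companion control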
Dynein transport – blocks dynein driven cargo transport along microtubules; z-score, hits read low; actives 0.47% (n = 220,000); AID 1381; 3617.4 mouse cells, GR-EGFP nuclear translocation imaging; test concentration mostly 20 µM; stimulated with dexamethasone, 1 µM; hits give low values;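 active = plate z-score of nuclear minus cytoplasmic receptor signal below a set negative limit, without overly bright fluorescence or cell loss, cut at about -3.5 in these data, passing the limit was not always enough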;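 note: z-score of nuclear minus cytoplasmic ring GR-EGFP intensity difference per well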
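medium = tetracycline-free induction medium containing charcoal-stripped FBS | probe or stimulus = dexamethasone, 1.0 µM final | timing = 48 h induction, then 1 h compound, then 30 min agonist, 37 °C | detection = automated 10x imaging of fixed Hoechst-stained cells | read-out basis = nuclear versus cytoplasmic GR-EGFP signal, averaged per well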
Active calls of the source: *; i = inactive; ? = inconclusive; nt = no result given; + = active, no number. An excerpt weighted towards active compounds, which were near 9.2% of everything screened.

SMILES | Lmaj promast | HCT116 bCat-KO | Autophagy HCS | HCT116 PTEN-null | Dynein transport
CC12CC(NC(=O)N1c1ccc(C(=O)N3CCN(c4ccccn4)CC3)cc1)c1ccccc1O2 (centres undefined) | -7 | 95 | i | 100 | 0.27
Cn1c(Cn2cnc([N+](=O)[O-])n2)nnc1SCC(=O)Nc1ccc(Br)cc1 | 4 | nt | i | nt | -0.76
Cc1cc(C)n(C(=O)CNc2ccc(C)c(C)c2)n1 | -3 | 0.9* | i | 1.4* | -0.34
CN(C)c1ncnc(N(C)C)c1[N+](=O)[O-] | nt | nt | nt | nt | -0.55
CCC(C)(C)n1nnnc1C(c1ccc(C)cc1)N1CCN(Cc2cccnc2)CC1 (centres undefined) | 22 | 89 | i | 86 | -0.18
Cc1cc(C)c2cc3c(N)c(C(=O)N4CCOCC4)sc3nc2c1 | -1 | nt | i | nt | -0.2
C=CCN1C(=Nc2cccnc2)SCC1(O)c1ccc(C)cc1 (centres undefined) | 61* | 20 | i | 27 | -1.8
COc1cccc(C(=O)C2CCCN(Cc3cccn3-c3cccnc3)C2)c1 (centres undefined) | 89* | nt | i | nt | 1.8
OC(COc1c(F)cc(Br)cc1F)CN1CCN(c2ccc(F)cc2)CC1 (centres undefined) | 87* | 86 | i | 89 | -0.49
CC(Sc1nnc(NC2CCCCC2)s1)C(=O)Nc1ccc2c(c1)C(=O)c1ccccc1C2=O (centres undefined) | 66* | 65 | i | 63 | 0.33
COc1ccc(CN(C(=O)c2ccco2)c2ccc(C)c(C)c2)cc1 | 36 | nt | i | nt | 0.53
CCOC(=O)C1=C(C)Nc2sc(C(=O)c3ccc(F)cc3)c(N)c2C1c1ccc(C(=O)OC)cc1 (centres undefined) | 91* | 69 | i | 58 | 0.55
COc1ccc(C(=O)Oc2ccc3c(c2)OCO3)cc1OC | -5 | 105 | i | 119 | 0.61
Cc1nn(-c2ccccc2)nc1CNC(=O)c1ncoc1-c1ccccc1 | nt | nt | nt | nt | -0.21
COC(=O)COc1ccc(S(=O)(=O)NC2CCCCCC2)cc1 | 8 | 80 | i | 88 | 0.34
COC(=O)C1=C(C)N(Cc2ccccc2)C(=O)N[C@H]1c1cccc(C(F)(F)F)c1 | nt | nt | nt | nt | 0.087
COC(=O)c1ccc(NC(=O)CCN2CCN(Cc3ccccc3)CC2)cc1 | 75* | 86 | i | 99 | 2
CN1CCN(CCC(=O)Nc2ccc(OCc3ccccc3)cc2)CC1 | 82* | 74 | i | 82 | -0.41
CCCCCCN1C=C/C(=C\C=C(C#N)C#N)c2ccccc21 | 8 | 57 | i | 66 | 3.4
Cc1cccc(-c2ncc(CN3CCN(C4CCCC4)C(CCO)C3)cn2)c1 (centres undefined) | 64* | nt | i | nt | -0.25
O=C(CSCc1ccccc1Cl)Nc1c[nH]c(=O)[nH]c1=O | 59* | 96 | i | 98 | -0.65
C=C(C(=O)c1ccccc1)C(C)C(=C)C(=O)c1ccccc1 | 100* | 2.4* | i | 1.4* | -3.1
COc1ccc(C(=O)CSc2ccccc2C(=O)O)cc1 | -6 | nt | i | nt | 1
COC(=O)CSCC(=O)Nc1nnc(-c2cccc(C)c2)s1 | -4 | nt | i | nt | -0.17
Nc1nnc(SCC(=O)NN2C(=O)NC3(CCCCC3)C2=O)s1 | 60* | 106 | i | 97 | 0.086
SMILES | Lmaj promast | HCT116 bCat-KO | Autophagy HCS | HCT116 PTEN-null | Dynein transport
COc1ccc(CN2CCN(S(=O)(=O)c3ccc(C)cc3)CC2)cc1Br | 68* | 83 | i | 76 | -0.18
c1ccc(Nc2nc(N3CCCCC3)nc(N3CCNCC3)n2)cc1 | 100* | 1.5* | i | 1.4* | 0.22
CCN1CCc2c(C#N)c(N3CCCCC3)nc(NCc3ccccc3)c2C1 | 43 | 1.2* | i | 0.9* | -0.34
Cn1cnnc1SCC(=O)Nc1nc(-c2ccccc2)cs1 | 7 | nt | i | nt | 1.4
COc1cc2cc(CN(CCc3ccccc3C)C(=S)NCCCN3CCOCC3)c(=O)[nH]c2cc1OC | 8 | nt | i | nt | -0.58
COc1ccccc1NS(=O)(=O)c1cc(N/C(=N\S(=O)(=O)c2ccccc2)c2ccc(F)cc2)ccc1Cl | 99* | 66 | i | 65 | -0.76
Oc1ccc2ccccc2c1C=NCc1cn2ccsc2n1 | 95* | 96 | i | 89 | -0.3
COC(=O)c1nc2ccc(N3CCOCC3)cc2c(C)c1C(=O)OC | 3 | nt | + | nt | 0.23
O=[N+]([O-])c1ccc(-c2csc(NN=C3CCCC3)n2)cc1 | -1 | nt | i | nt | -0.75
N#C/C(=C\c1ccc(/C=C(/C#N)c2nn(CCO)c(N)c2C#N)cc1)c1nn(CCO)c(N)c1C#N | -1 | 83 | + | 94 | -0.28
C=CCn1c(C(C)NC(=O)COC)nc2ccccc21 (centres undefined) | -5 | 98 | i | 97 | -0.94
COC/C=C/C1=CC2=CC(=O)C(C)(OC(=O)c3cnc4ccccc4n3)C(=O)C2=CN1Cc1ccccc1 (centres undefined) | nt | nt | nt | nt | -2.6
O=C(Nc1ccc2c(c1)OCO2)C1CCCCN1S(=O)(=O)c1ccccc1 (centres undefined) | 65* | 85 | i | 100 | 2.7
C[C@@H]1CC=C[C@H]2[C@H]1C(=O)N(Cc1ccccc1)[C@H]2c1ccc(-c2cc3ccccc3s2)cc1F | nt | nt | nt | nt | -0.73
CC1Cc2cc(-c3csc(NC(=O)Cc4cccs4)n3)ccc2N1S(C)(=O)=O (centres undefined) | 46 | 5.6* | i | 6 | -0.52
CCN(CC)c1ccc(/C=N/NC(=O)c2cccc(S(=O)(=O)Nc3ccccc3OC)c2)c(O)c1 | 100* | 5.3* | + | 10 | 0.8
COC(=O)c1ncccc1SC | 28 | 105 | i | 108 | 1
Cc1cc(C)n(S(=O)(=O)c2cc(C(=O)O)c(Cl)cc2Cl)n1 | -3 | nt | i | nt | 0.67
Cc1ccccc1OCCn1cc(C(=S)N2CCCC2)c2ccccc21 | 14 | nt | i | nt | -0.61
c1ccc(OCCCCN2CCOCC2)cc1 | 79* | 104 | i | 112 | 0.32
O=C(NC(c1ccccc1)c1c(O)ccc2ccccc12)c1ccccc1Cl (centres undefined) | 100* | 82 | i | 87 | -0.58
Cc1cc(C)cc(NC(=S)NCCN2CCOCC2)c1 | -2 | nt | i | nt | -1
O=C(Cc1cn(Cc2cccc(Cl)c2)c2ccccc12)N1CCCCCC1 | 99* | 81 | i | 84 | -0.2
COc1ccc(S(=O)(=O)N(CC(=O)NCc2cccnc2)C2CCCCC2)cc1OC | nt | nt | nt | nt | 0.12
COc1ccc(C2CC(C)(c3ccc(OC)cc3OC)Nc3ccccc3N2)c(OC)c1 (centres undefined) | 62* | nt | i | nt | -0.021
COc1ccc(C(=O)NC2CCSC2=O)cc1 (centres undefined) | 3 | 95 | i | 98 | 0.077
Cn1c(SCc2ccc(Br)cc2)nnc1-c1ccccn1 | nt | nt | nt | nt | 0.27
O=C(C1CCCCN1S(=O)(=O)c1ccccc1[N+](=O)[O-])N1CCCCC1 (centres undefined) | -2 | nt | i | nt | -1.1
Cc1ccc2[nH]c3c(c2c1)CN(C(=O)CN1CCN(Cc2ccc4c(c2)OCO4)CC1)CC3 | 95* | 72 | i | 77 | -1
CCCS(=O)(=O)N1CCN(CC2CC=CCC2)CC1 (centres undefined) | 76* | 97 | i | 103 | 0.8
